In ChEMBL document CHEMBL1158491, “Inhibitors of the hepatitis C virus NS3 protease with basic amine functionality at the P3-amino acid N-terminus: discovery and optimization of a new series of P2-P4 macrocycles” (J Med Chem, 2009):

Assays:
[1] = Drug level in Sprague-Dawley rat liver at 5 mg/kg, po after 4 hrs; format: ADME, organism-based; set-up: dose 5 mg/kg, route oral; details: read-out: Drug uptake
How it was run: (§1)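 Oral dosing in male Sprague-Dawley rats, PEG400 vehicle; plasma exposure as AUC 0–4 h; liver tissue concentration taken at the 4 h time point. Doses of 3–4 mg/kg were normalized to 5 mg/kg by linear adjustment.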

[2] = test system: Hepatitis C virus; test: Inhibition of HCV 1b NS3 protease by time-resolved fluorescence assay; set-up: species or system Hepatitis C virus subtype 1b
How it was run: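 Recombinant genotype 1b NS3 protease measured by time-resolved fluorescence assay; Ki determined.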

[3] = test system: Hepatitis C virus; test: Antiviral activity against HCV 1b infected in human HuH7 cells by replicon assay in presence of 10% fetal bovine serum; format: functional, organism-based, Hepacivirus hominis; details: genotype 1b, Huh-7
How it was run: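 Subgenomic genotype 1b HCV RNA replicon in HUH-7 cells, modified Bartenschlager procedure, run with 10% fetal bovine serum. Read-out is cellular HCV RNA, confirmed in a separate assay using an anti-NS3 monoclonal antibody; EC50 derived.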

[4] = Drug level in Sprague-Dawley rat liver at 4 mg/kg, po after 4 hrs; format: ADME, organism-based; set-up: dose 4 mg/kg, route oral; details: read-out: Drug uptake; how it was run: as §1
[5] = AUC (0 to 4 hrs) in Sprague-Dawley rat at 4 mg/kg, po; format: ADME, organism-based; set-up: time < 4 hr, dose 4 mg/kg, route oral; details: plasma; how it was run: as §1
[6] = AUC (0 to 4 hrs) in Sprague-Dawley rat at 5 mg/kg, po; format: ADME, organism-based; set-up: time < 4 hr, dose 5 mg/kg, route oral; details: plasma; how it was run: as §1
[7] = test system: Hepatitis C virus; test: Antiviral activity against HCV 1b infected in human HuH7 cells by replicon assay in presence of 50% normal human plasma; format: functional, organism-based, Hepacivirus hominis; details: genotype 1b, Huh-7, Plasma
How it was run: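 Genotype 1b subgenomic replicon in HUH-7 cells run under high-serum conditions (50% normal human serum). Read-out is cellular HCV RNA; EC50 reported.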

[8] = species: Homo sapiens; test: Fraction unbound in human plasma

Compound	concentration at 4 h [1] [nM]	EC50 [3] [nM]	concentration at 4 h [4] [nM]	AUC(0-t) at 4 h [5] [µM·h]	AUC(0-t) at 4 h [6] [µM·h]	fraction unbound [8]	Ki [2] [nM]	EC50 [7] [nM]
C=C[C@@H]1C[C@]1(NC(=O)[C@@H]1C[C@@H]2CN1C(=O)[C@H](C1CCCC1)N[C@H](C)CCCC/C=C/c1cccc3c1CN(C3)C(=O)O2)C(=O)NS(=O)(=O)C1CC1	260	0.5			< 0.1		0.29	
C=C[C@@H]1C[C@]1(NC(=O)[C@@H]1C[C@@H]2CN1C(=O)[C@H](C(C)C)N[C@@H](C(F)(F)F)CCCCCCc1cccc3c1CN(C3)C(=O)O2)C(=O)NS(=O)(=O)C1CC1		470					5.7	
C=C[C@@H]1C[C@]1(NC(=O)[C@@H]1C[C@@H]2CN1C(=O)[C@H](C(C)C)NC(=O)OCCC/C=C/c1cccc3c1CN(C3)C(=O)O2)C(=O)NS(=O)(=O)C1CC1		12					0.04	
C=C[C@@H]1C[C@]1(NC(=O)[C@@H]1C[C@@H]2CN1C(=O)C(C(C)C)NC(C(F)(F)F)CCCCCCc1cccc3c1CN(C3)C(=O)O2)C(=O)NS(=O)(=O)C1CC1 (single isomer, unassigned)		18				0.019	1.1	320
C=C[C@@H]1C[C@]1(NC(=O)[C@@H]1C[C@@H]2CN1C(=O)C(C(C)C)NCC(F)(F)CCCCCc1cccc3c1CN(C3)C(=O)O2)C(=O)NS(=O)(=O)C1CC1 (single isomer, unassigned)		14					0.35	100

Continued, in another order:

concentration at 4 h [1] [nM]	EC50 [3] [nM]	concentration at 4 h [4] [nM]	AUC(0-t) at 4 h [5] [µM·h]	AUC(0-t) at 4 h [6] [µM·h]	fraction unbound [8]	Compound	Ki [2] [nM]	EC50 [7] [nM]
560	3	560	< 0.1	< 0.1		C=C[C@@H]1C[C@]1(NC(=O)[C@@H]1C[C@@H]2CN1C(=O)[C@H](C1CCCCC1)N(C)[C@H](C)CCCCCCc1cccc3c1CN(C3)C(=O)O2)C(=O)NS(=O)(=O)C1CC1	0.35	
	0.7	< 100	< 0.1			C=C[C@@H]1C[C@]1(NC(=O)[C@@H]1C[C@@H]2CN1C(=O)[C@H](C1CCCC1)N[C@H](C)CCCCCCc1cccc3c1CN(C3)C(=O)O2)C(=O)NS(=O)(=O)C1CC1	0.1	
	2			< 0.1		C=C[C@@H]1C[C@]1(NC(=O)[C@@H]1C[C@@H]2CN1C(=O)[C@H](C1CCCCC1)N[C@H](C)CCCCCCc1cccc3c1CN(C3)C(=O)O2)C(=O)NS(=O)(=O)C1CC1	0.06	
